High-throughput results deposited in PubChem BioAssay by Broad Institute.
IDH1 R132H inh – inhibitors of IDH1 R132H reductase, primary screen, biochemical, plate reader, single point; Isocitrate dehydrogenase [NADP] cytoplasmic (Homo sapiens), O75874; diaphorase/resazurin fluorescence, 60 min; inhibition, % at 10 µM; 0.18% of 70,000 active; AID 624101, 2012; in the data active = inhibition above about 34%; inconclusive = no clear call, values can overlap the other calls; inactive = below about 11%;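 also: 0% = DMSO and 100% = no enzyme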
Target sequence (O75874 whole entry R132H): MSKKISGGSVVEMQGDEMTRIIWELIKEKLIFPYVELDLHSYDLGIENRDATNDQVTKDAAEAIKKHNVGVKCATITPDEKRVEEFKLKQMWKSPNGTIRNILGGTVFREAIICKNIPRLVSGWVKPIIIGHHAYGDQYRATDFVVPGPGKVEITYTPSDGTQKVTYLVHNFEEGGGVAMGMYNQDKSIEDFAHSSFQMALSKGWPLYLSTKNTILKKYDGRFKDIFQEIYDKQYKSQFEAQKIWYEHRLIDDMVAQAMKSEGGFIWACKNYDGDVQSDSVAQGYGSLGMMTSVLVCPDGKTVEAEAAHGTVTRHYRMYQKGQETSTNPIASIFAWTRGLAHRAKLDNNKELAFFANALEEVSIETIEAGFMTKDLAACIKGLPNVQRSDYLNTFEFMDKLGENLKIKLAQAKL
Pf Dd2 growth – P. falciparum Dd2 growth inhibitors, primary screen, SYBR Green fluorescence, single dose replicates; activity change, % at 10 µM; 72 h; stronger effect = lower value; AID 1159554, 2015; 2.3% of 94,000 active; in the data active = activity change below about -80%; inconclusive = no clear call, values can overlap the other calls
Tcruzi prolif – T. cruzi intracellular proliferation inhibitors, primary screen, cell-based, beta-gal Tulahuen parasites, NIH3T3 host, luminescence. inhibition, % at 8.34 µM. AID 624255, 2012. 5.9% of 77,000 active. T. cruzi beta-gal in NIH3T3, GalScreen luminescence, 90 h;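 active = mean inhibition above about 93%, with at least 55% of replicates each passing it, limit read from the data, passing the limit was not always enough; inconclusive = only one of those two conditions holds; inactive = neither condition holds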
KDM4C inh – inhibitors of GASC-1 (KDM4C) histone demethylase, primary screen, biochemical, single concentration HTS. Lysine-specific demethylase 4C (Homo sapiens), Q9H3R0. GST-KDM4C 2-372, H3K9me3 peptide, LANCE TR-FRET. inhibition, % at 12.5 µM. 0.15% of 96,000 active. AID 720574, 2013;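 active = mean replicate inhibition above about 25%, with at least 55% of replicates also reaching it, limit read from the data, passing the limit was not always enough; inconclusive = only one of those two conditions met; inactive = neither condition met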
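System: N-terminal GST-fused human GASC-1 (KDM4C) fragment, residues 2-372; amount: enzyme final amount 10 nM; incubation: reaction 30 min RT, detection step 1 h RT; medium: HEPES buffer, pH 7.5, plus ascorbate; technique: LANCE TR-FRET, Eu antibody, ULight-streptavidin, EDTA, ex 340 nm, em 618/671 nm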
* = called active by the depositor; ? = inconclusive; nt = not tested or not shown. A selection: hits, their analogues and other compounds. The true share with any hit is near 5.8%.

SMILES | IDH1 R132H inh | Pf Dd2 growth | Tcruzi prolif | KDM4C inh
C[C@H]1CCCCO[C@H](CN(C)CC2CCCCC2)[C@@H](C)CN([C@@H](C)CO)C(=O)c2cc(NC(=O)Nc3ccccc3)ccc2O1 | nt | -73 | 82 | -1
Cc1cccc(S(=O)(=O)N2CCCCN3[C@H](CO)[C@@H](c4ccc(C#CC5CC5)cc4)[C@H]3C2)c1 | nt | -32 | 94 | -1
Cc1ccc(S(=O)(=O)Nc2ccc3c(c2)C(=O)N([C@H](C)CO)C[C@H](C)[C@@H](CN(C)CC2CC2)OCCCC[C@H](C)O3)cc1 | nt | -6 | 57 | 2
COc1ccc2c3c(n(C)c2c1)[C@H](CO)N(C(=O)C1CC1)CC31CN(C(=O)C2CCOCC2)C1 | nt | -87* | nt | 1
Cc1ccc(S(=O)(=O)N(C)C[C@@H]2OCCCC[C@@H](C)Oc3ccc(NC(=O)Nc4ccc(C(F)(F)F)cc4)cc3C(=O)N([C@H](C)CO)C[C@@H]2C)cc1 | nt | -82* | nt | 0
C[C@H]1CCCCO[C@H](CN(C)CC2CCCCC2)[C@@H](C)CN([C@@H](C)CO)C(=O)c2cc(NC(=O)Nc3cccc4ccccc34)ccc2O1 | nt | -85* | 121 | -4
C[C@@H]1CN([C@H](C)CO)C(=O)c2ccccc2-c2ccccc2CO[C@@H]1CN(C)Cc1ccccc1C(F)(F)F | nt | -93* | nt | -1
CSCC(NS(=O)(=O)c1ccc(Br)cc1)C(=O)O (stereo unspecified) | 0 | nt | nt | nt
Cc1ccccc1S(=O)(=O)N1CCCCN2[C@@H](CO)[C@H](c3ccc(C#CCN(C)C)cc3)[C@@H]2C1 | nt | -49 | 67 | 2
C[C@H](CO)N1C[C@H](C)[C@H](CN(C)S(=O)(=O)c2ccccc2F)Oc2ncc(C#Cc3ccccc3)cc2C1=O | 0 | -55 | -10 | nt
C[C@@H]1CN([C@@H](C)CO)S(=O)(=O)c2ccc(C#CC3CC3)cc2O[C@@H]1CN(C)C(=O)Cc1ccncc1 | nt | -52 | 88 | -1
COc1ccc(C#Cc2ccc3c(c2)[C@H]2[C@H](CCN2C(=O)C2CCC2)[C@@H](CO)N3)cc1 | nt | -86* | nt | -2
C[C@@H]1CN([C@@H](C)CO)C(=O)c2cccc(NC(=O)C3CCCCC3)c2O[C@@H]1CN(C)Cc1ccc(C(=O)Nc2ccccc2N)cc1 | nt | -85* | 57 | 0
Cc1ccc(Cl)c(OCC(=O)Nc2sc(C)c(C)c2C(N)=O)c1 | 0 | nt | nt | nt
N#C[C@H]1[C@@H](c2ccc(C#Cc3ccccc3F)cc2)[C@@H](CO)N1C(=O)C1CCCCC1 | 0 | -93* | 91 | -5
COc1ccc2c3c([nH]c2c1)[C@H](CO)N(C(C)=O)CC31CCN(C(=O)Nc2ccccc2F)CC1 | nt | -89* | nt | 0
COC(=O)COc1cccc(NC(=O)c2ccc(-c3ccccc3)cc2)c1 | 0 | nt | nt | nt
CCCN(C)C[C@H]1Oc2ncc(C#CC3CC3)cc2C(=O)N([C@H](C)CO)C[C@H]1C | 0 | -83* | 63 | 0
COc1ccc(CN(C)C[C@H]2Oc3ccc(NS(=O)(=O)c4ccc(C)cc4)cc3CC(=O)N([C@H](C)CO)C[C@@H]2C)cc1 | -3 | -8 | nt | 2
CCCC#Cc1cnc2c(c1)C(=O)N([C@H](C)CO)C[C@@H](C)[C@H](CN(C)C(=O)Nc1cc(F)ccc1F)O2 | 0 | -81* | 54 | 8
C[C@@H]1CN([C@H](C)CO)C(=O)c2cc(NC(=O)CCCCCC(=O)Nc3ccccc3N)ccc2O[C@@H](C)CCCCO[C@H]1CN(C)Cc1ccc(Cl)c(Cl)c1 | 3 | -91* | nt | 0
COc1ccc(NC(=O)Nc2ccc3c(c2)C(=O)N([C@@H](C)CO)C[C@H](C)[C@H](CN(C)S(=O)(=O)c2ccc(Cl)cc2)OCCCC[C@@H](C)O3)cc1 | nt | -87* | 80 | 6
COc1cccc(S(=O)(=O)N(C)C[C@H]2Oc3cc(C4=CCCC4)ccc3S(=O)(=O)N([C@@H](C)CO)C[C@H]2C)c1 | 0 | -4 | 74 | -2
Cn1c(SCC(=O)N2CCc3ccccc32)nnc1-c1ccc(NC(=O)c2ccc(F)cc2)cc1 | 0 | nt | nt | nt
C[C@@H]1CN([C@H](C)CO)C(=O)c2cc(NC(=O)Nc3cccc4ccccc34)ccc2O[C@@H](C)CCCCO[C@@H]1CN(C)S(=O)(=O)c1cn(C)cn1 | nt | -88* | 35 | -7
SMILES | IDH1 R132H inh | Pf Dd2 growth | Tcruzi prolif | KDM4C inh
N#Cc1cccc(-c2ccc3c(c2)[C@H]2[C@H](CCN2Cc2ccncc2)[C@@H](CO)N3)c1 | nt | -89* | nt | 6
N#C[C@@H]1[C@H](c2ccc(C#CCC3CCCC3)cc2)[C@H](CO)N1C(=O)c1ccccn1 | nt | ? | 94 | 0
COC(=O)c1c(NC(=O)CC2Nc3cccc4cccc(c34)NC2=O)sc(C)c1C (stereo unspecified) | 0 | nt | nt | nt
N=C1C(c2nc3ccccc3s2)=C(O)CN1CCCN1CCOCC1 | 0 | nt | nt | nt
CCc1ccccc1NC(=O)CSc1nnc(-c2cccc(OC)c2)n1C | 0 | nt | nt | nt
Cc1ccc(S(=O)(=O)Nc2ccc3c(c2)CC(=O)N([C@@H](C)CO)C[C@@H](C)[C@@H](CN(C)Cc2ccc(C(=O)Nc4ccccc4N)cc2)O3)cc1 | 0 | -88* | 67 | -2
OCC1OC(Oc2cc(O)cc(/C=C/c3ccccc3)c2)C(O)C(O)C1O (stereo unspecified) | 1 | nt | nt | nt
CC(=O)c1cccc(NC(=O)c2ccsc2NC(=O)COc2ccccc2)c1 | 2 | nt | nt | nt
COc1ccc(CN(C)C[C@@H]2Oc3c(NC(=O)c4ccc(-c5nccs5)cc4)cccc3C(=O)N([C@@H](C)CO)C[C@H]2C)cc1 | -3 | -90* | 8 | nt
C[C@@H]1CN([C@H](C)CO)C(=O)Cc2cc(NS(=O)(=O)c3ccc(Cl)cc3)ccc2O[C@@H]1CN(C)Cc1ccc(C(=O)Nc2ccccc2N)cc1 | 0 | -85* | nt | 5
Cc1ccc(S(=O)(=O)N(C)C[C@H]2Oc3ccc(NC(=O)c4ccncc4)cc3C(=O)N([C@@H](C)CO)C[C@@H]2C)cc1 | -6 | -88* | 13 | -3
C[C@H](CO)N1C[C@H](C)[C@@H](CN(C)C(=O)Nc2cccc(Cl)c2Cl)OCc2ccccc2-c2ccccc2C1=O | nt | -84* | nt | -3
C[C@@H]1CCCCO[C@@H](CN(C)Cc2ccccc2)[C@H](C)CN([C@H](C)CO)C(=O)c2cc(NS(=O)(=O)c3ccc(Cl)cc3)ccc2O1 | nt | -26 | 90 | -1
Cc1ccc(S(=O)(=O)NCCSc2nnc(Nc3ccccc3)s2)cc1 | 0 | nt | nt | nt
O=S(=O)(CCc1nnc(-c2ccccc2)o1)c1ccc(Cl)cc1 | 0 | nt | nt | nt
O=S(=O)(Nc1cccnc1)c1cccc(S(=O)(=O)c2ccc(Cl)c(Cl)c2)c1 | 47* | nt | nt | nt
COc1ccc(S(=O)(=O)Nc2ccc3c(c2)C(=O)N([C@@H](C)CO)C[C@@H](C)[C@@H](CN(C)C(=O)Nc2cccc4ccccc24)OCCCC[C@H](C)O3)cc1 | 3 | -88* | 55 | -4
O=C(N/N=C/c1c(O)cc(O)cc1O)c1ccccn1 | -1 | nt | nt | nt
O=S(=O)(c1ccccc1)c1nc(-c2ccccc2Cl)oc1NCc1cccnc1 | -1 | nt | nt | nt
